This is an account of results in ChEMBL document CHEMBL3352809, “Discovery of a Negative Allosteric Modulator of GABAB Receptors” (ACS Med Chem Lett, 2014).

Structures are written as SMILES. Active and inactive are the calls of the source. The calls are words filed in the database; no cut-off is given here.

Broadly, the IC50 is the midpoint of a concentration-inhibition curve.

Assay [1] concerns the target T1, GABA-B receptor (Homo sapiens) (UniProt Q9UBS5+O75899). The assay can be described thus: Negative allosteric modulation of recombinant HA-tagged GB1 subunit/Flag-tagged GB2 subunit receptor (unknown origin) expressed in HEK293 cells co-expressing Gqi9 G-protein assessed as inhibition of GABA-induced Ca2+ release at 50 uM by fluorescence assay. The class given is functional, cell-based. A digest of the protocol: (§1)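 Test compound was at 50 μM. Agonists were GABA 100 μM for GABA_B and glutamate 10 μM for mGluR1, 2 and 5. Response was compared with agonist alone. Data are mean SEM of three independent experiments.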

The target of another assay is GABA-B receptor (Homo sapiens, UniProt O75899+Q9UBS5). The assay is described as follows: (§2) Negative allosteric modulation of recombinant HA-tagged GB1 subunit/Flag-tagged GB2 subunit receptor (unknown origin) expressed in HEK293 cells co-expressing Gqi9 G-protein assessed as inhibition of GABA-induced IP production by liquid scintillation counting. The class given is cell-based. In outline: (§3)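 IP3 formation in HEK293 cells overexpressing GABA_B receptors (GB1 + GB2) and Gq_i9 chimeric proteins. Compounds were tested at 100 μM against GABA 1 μM, with GABA dose-response curves run with or without compound. Inhibition curves were run with compound titrated in the presence of 1 μM GABA to derive IC50. Data are mean SEM of three independent experiments.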
GABA-B receptor, sequence (Q9UBS5 whole entry): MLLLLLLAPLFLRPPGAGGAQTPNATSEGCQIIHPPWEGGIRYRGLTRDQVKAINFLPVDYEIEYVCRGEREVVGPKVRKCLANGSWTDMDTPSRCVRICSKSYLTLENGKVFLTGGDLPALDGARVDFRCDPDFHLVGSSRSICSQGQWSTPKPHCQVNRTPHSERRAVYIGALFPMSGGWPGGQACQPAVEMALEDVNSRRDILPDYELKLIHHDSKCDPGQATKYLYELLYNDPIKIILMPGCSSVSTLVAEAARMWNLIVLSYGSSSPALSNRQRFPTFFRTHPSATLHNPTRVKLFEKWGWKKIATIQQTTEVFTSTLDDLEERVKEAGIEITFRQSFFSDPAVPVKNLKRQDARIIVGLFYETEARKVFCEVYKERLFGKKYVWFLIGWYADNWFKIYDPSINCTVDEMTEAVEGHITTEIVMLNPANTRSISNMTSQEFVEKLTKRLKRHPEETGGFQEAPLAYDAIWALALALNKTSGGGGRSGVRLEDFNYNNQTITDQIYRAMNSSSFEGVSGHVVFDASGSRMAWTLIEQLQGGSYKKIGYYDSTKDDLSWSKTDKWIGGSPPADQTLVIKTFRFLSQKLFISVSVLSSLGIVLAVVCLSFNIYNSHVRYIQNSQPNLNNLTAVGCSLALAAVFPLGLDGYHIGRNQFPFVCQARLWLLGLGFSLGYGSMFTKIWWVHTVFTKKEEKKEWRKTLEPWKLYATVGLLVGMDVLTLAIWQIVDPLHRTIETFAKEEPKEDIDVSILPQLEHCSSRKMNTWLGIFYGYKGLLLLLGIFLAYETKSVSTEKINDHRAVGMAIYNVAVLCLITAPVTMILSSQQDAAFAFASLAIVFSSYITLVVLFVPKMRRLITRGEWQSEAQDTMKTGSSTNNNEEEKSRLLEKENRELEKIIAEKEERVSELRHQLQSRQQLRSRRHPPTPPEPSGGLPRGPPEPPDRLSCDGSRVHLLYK
GABA-B receptor, sequence (O75899 whole entry): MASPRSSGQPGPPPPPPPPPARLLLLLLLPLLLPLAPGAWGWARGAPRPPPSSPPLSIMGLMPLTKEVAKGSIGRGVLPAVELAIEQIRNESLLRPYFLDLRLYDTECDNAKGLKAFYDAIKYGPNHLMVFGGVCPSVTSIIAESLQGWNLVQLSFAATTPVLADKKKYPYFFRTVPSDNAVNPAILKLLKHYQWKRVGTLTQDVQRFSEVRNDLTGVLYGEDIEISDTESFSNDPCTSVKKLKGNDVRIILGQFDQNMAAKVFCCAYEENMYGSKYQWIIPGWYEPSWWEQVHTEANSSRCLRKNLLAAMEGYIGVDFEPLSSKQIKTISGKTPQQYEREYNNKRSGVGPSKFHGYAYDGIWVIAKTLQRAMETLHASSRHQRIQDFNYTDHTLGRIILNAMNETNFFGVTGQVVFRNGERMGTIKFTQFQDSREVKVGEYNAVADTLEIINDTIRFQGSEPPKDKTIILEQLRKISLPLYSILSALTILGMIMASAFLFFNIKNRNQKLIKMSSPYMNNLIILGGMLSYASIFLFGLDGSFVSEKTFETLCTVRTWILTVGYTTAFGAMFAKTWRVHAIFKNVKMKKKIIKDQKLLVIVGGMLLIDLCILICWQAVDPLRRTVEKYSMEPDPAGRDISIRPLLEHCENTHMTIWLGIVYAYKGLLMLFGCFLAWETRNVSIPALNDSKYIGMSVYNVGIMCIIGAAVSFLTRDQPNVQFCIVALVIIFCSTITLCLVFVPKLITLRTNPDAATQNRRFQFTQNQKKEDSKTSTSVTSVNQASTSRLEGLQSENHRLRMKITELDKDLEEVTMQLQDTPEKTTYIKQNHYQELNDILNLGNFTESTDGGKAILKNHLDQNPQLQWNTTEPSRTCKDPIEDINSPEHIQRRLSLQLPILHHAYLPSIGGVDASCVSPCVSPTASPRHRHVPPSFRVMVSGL

Assay [2] has as its target T1, GABA-B receptor (Homo sapiens). Described as §2. The format is cell-based. In outline: as §3
In assay [3] the target is Metabotropic glutamate receptor 1 (Homo sapiens) (UniProt Q13255). The assay can be described thus: Negative allosteric modulation of mGluR1 (unknown origin) expressed in HEK293 cells assessed as inhibition of glutamate-induced Ca2+ release at 50 uM by fluorescence assay. The format is functional, cell-based. A digest of the protocol:
as §1

In assay [4] the target is Metabotropic glutamate receptor 2 (Homo sapiens) (UniProt Q14416). The assay is described as follows: Negative allosteric modulation of mGluR2 (unknown origin) expressed in HEK293 cells co-expressing Gqi9 G-protein assessed as inhibition of glutamate-induced Ca2+ release at 50 uM by fluorescence assay. The format is functional, cell-based. In outline: as §1
Metabotropic glutamate receptor 2 (Homo sapiens), sequence (Q14416 19-872 limits assumed): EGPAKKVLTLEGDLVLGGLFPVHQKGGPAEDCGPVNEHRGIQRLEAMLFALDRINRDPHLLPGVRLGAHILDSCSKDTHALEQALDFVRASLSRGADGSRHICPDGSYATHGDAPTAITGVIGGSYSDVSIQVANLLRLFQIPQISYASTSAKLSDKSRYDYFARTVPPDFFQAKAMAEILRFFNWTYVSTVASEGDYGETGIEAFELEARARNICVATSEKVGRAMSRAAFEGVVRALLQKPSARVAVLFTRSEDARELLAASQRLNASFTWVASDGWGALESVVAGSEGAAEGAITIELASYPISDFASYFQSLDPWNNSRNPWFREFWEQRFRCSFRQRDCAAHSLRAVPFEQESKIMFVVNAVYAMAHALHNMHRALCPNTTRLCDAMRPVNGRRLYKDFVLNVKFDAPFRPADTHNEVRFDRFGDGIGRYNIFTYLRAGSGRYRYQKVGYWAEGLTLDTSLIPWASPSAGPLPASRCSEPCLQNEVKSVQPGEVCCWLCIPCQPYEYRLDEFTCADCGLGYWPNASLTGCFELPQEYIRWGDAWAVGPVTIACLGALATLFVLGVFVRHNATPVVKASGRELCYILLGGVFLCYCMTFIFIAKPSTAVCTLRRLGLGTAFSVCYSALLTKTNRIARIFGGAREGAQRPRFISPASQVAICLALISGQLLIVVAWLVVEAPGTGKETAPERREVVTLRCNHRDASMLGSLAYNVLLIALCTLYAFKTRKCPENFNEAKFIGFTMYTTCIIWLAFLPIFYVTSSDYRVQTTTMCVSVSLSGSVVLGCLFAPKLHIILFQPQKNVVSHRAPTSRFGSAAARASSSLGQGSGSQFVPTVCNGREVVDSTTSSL
Assay [5] concerns the target Metabotropic glutamate receptor 5 (Homo sapiens) (UniProt P41594). The assay is described as follows: Negative allosteric modulation of mGluR5 (unknown origin) expressed in HEK293 cells assessed as inhibition of glutamate-induced Ca2+ release at 50 uM by fluorescence assay. The class given is functional, cell-based. A digest of the protocol:
as §1

In assay [6] the target is T1, GABA-B receptor (Homo sapiens). The assay can be described thus: Displacement of [3H]CGP54626 from recombinant HA-tagged GB1 subunit/Flag-tagged GB2 subunit receptor (unknown origin) expressed in CHO cells up to 100 uM by scintillation proximity assay. The class given is cell-based.
In the next assay the test system is HEK293. The assay can be described thus: Effect on ERK1/2 protein expression in HEK293 cells at 100 uM by immunoblotting. The class given is functional, cell-based. As to conditions: Homo sapiens. In outline: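 ERK1/2 phosphorylation in HEK293 cells overexpressing GABA_B receptors (GB1 + GB2), stimulated with baclofen (100 μM) or CGP7930 (100 μM), with or without test compound at 100 μM. Data are mean SEM of three independent experiments. Significance was taken versus agonist alone.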
(A western blot detects proteins with antibodies after separation by electrophoresis.)

Metabotropic glutamate receptor 1 (Homo sapiens), sequence (Q13255 19-1194 limits assumed): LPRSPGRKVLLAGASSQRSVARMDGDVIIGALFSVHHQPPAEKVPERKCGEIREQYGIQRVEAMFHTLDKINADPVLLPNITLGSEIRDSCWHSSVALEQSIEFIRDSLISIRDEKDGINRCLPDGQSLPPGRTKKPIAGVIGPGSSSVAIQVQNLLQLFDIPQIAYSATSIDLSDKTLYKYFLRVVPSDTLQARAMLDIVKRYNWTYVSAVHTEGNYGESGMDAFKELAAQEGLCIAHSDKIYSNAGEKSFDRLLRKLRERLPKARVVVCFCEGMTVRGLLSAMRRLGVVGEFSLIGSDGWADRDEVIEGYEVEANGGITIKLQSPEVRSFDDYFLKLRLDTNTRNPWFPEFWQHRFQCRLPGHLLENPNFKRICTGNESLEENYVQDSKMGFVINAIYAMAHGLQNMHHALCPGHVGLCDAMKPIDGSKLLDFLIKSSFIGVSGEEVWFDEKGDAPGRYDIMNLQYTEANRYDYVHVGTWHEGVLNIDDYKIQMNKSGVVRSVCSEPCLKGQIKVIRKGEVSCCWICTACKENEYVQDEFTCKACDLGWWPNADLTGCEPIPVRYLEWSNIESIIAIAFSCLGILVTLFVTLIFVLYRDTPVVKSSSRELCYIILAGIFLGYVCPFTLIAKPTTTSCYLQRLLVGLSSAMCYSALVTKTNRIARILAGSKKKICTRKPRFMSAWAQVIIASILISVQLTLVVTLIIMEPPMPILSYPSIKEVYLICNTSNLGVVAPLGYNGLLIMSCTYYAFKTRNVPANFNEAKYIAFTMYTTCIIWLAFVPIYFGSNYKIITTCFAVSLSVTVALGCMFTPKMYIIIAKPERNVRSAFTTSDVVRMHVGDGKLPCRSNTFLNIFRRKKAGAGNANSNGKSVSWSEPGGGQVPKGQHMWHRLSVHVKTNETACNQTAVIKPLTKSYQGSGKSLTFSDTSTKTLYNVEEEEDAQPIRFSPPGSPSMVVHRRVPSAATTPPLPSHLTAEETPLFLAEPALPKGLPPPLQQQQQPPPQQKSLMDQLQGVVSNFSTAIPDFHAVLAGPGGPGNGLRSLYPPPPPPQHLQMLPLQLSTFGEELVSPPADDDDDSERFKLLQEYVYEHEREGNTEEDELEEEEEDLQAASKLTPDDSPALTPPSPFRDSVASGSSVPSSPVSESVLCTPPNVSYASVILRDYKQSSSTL
Metabotropic glutamate receptor 5 (Homo sapiens), sequence (P41594 21-1212 limits assumed): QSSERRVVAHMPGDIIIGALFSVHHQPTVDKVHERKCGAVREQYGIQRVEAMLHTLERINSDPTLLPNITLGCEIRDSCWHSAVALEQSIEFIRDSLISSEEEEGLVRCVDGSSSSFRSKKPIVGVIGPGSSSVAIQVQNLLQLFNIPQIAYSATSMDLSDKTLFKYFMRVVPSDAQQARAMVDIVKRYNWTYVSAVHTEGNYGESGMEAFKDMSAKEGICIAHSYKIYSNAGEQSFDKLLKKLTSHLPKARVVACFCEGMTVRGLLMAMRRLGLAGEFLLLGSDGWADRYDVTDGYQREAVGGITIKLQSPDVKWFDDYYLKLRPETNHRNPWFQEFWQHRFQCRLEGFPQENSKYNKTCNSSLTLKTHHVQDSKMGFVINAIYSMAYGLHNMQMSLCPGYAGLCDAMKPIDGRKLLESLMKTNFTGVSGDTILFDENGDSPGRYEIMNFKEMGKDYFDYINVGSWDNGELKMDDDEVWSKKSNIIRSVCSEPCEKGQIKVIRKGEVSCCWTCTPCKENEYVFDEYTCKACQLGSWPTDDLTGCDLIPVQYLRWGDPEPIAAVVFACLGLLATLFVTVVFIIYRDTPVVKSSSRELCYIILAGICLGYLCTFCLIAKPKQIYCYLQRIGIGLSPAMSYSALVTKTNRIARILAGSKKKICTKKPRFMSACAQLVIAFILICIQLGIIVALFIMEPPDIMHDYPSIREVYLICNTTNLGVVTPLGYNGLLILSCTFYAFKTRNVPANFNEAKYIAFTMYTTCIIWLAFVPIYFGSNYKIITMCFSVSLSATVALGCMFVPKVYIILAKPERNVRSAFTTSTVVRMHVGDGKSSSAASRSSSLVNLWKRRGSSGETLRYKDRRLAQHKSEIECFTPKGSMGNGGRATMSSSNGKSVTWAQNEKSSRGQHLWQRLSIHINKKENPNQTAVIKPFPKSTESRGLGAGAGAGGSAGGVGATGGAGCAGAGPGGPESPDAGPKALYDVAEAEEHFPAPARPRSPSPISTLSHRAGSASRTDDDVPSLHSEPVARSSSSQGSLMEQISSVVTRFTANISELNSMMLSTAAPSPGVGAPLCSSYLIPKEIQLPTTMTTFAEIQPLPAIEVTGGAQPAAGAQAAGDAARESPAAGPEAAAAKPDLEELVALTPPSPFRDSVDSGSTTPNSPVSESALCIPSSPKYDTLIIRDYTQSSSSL

For the molecule `CC(C)(C)c1cc(/C=C/C(=O)C(=O)O)cc(C(C)(C)C)c1O`, the inhibition result in assay [1] was “Active”. Besides, on GABA-B receptor, the half-maximal inhibitory concentration (IC50) was 37.9 µM. Moreover, the inhibition result in assay [2] was “Dose-dependent effect”. Also, the inhibition result in assay [3], in assay [4], in assay [5] and in assay [6] was “inactive” in each case.

As to `COC(O)CC(O)c1cc(C(C)(C)C)c(O)c(C(C)(C)C)c1` (stereo not given), the inhibition result in the assay on HEK293 was “inactive”.

`CC(C)(C)c1cc(/C=C/C=O)cc(C(C)(C)C)c1O`: at GABA-B receptor, the 50% inhibitory concentration (IC50) stood at 21.3 µM. Further, the inhibition result in assay [2] is “Dose-dependent effect”.
